Counter-ions that a name gives are not always drawn. Like-named read-outs stand apart in the source and are kept apart here.
What was measured:
[1] = tested on: patients with R/R ATL; experiment: Phase 2 trial of valemetostat: investigator-assessed response; format: in vivo, human; conditions: 7/25 (CR plus CRu)
Summary of the method: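 Investigator-assessed response in patients given ≥1 dose of oral test compound, 200 mg once daily, fasting, 28-day cycles. Nodal/extranodal lesions were measured by CT as sums of products of greatest diameters, skin by visual review and modified severity-weighted assessment tool, and blood by white cell, lymphocyte and abnormal lymphocyte counts. ORR was the proportion with best response CR, CRu or PR, with a Clopper-Pearson 90% CI.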

[2] = tested on: ATL cell; conditions: compared with tazemetostat and GSK126; cited from earlier work
[3] = tested on: H3K27 trimethylation; conditions: compared with the EZH2-selective inhibitor tazemetostat; cited from earlier work
[4] = tested on: patients with R/R ATL; format: in vivo, human
Summary of the method: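 Adults with R/R ATL (acute, lymphoma or unfavourable chronic type) took oral test compound (EZH1/EZH2 inhibitor) 200 mg once daily, fasting, in continuous 28-day cycles until progression or unacceptable toxicity; 50 mg if on strong CYP3A plus P-gp inhibitors. An independent committee assessed response at week 4, then every 8 weeks, then every 12 weeks after week 48, using modified ATL criteria without the ≥4-week persistence requirement.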

[5] = tested on: patients with R/R ATL; experiment: Phase 2 trial of valemetostat: safety; format: in vivo, human
Summary of the method: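 Safety population: all patients receiving ≥1 dose of oral test compound, 200 mg once daily, fasting, in continuous 28-day cycles; dose was reduced to 50 mg with strong CYP3A plus P-gp inhibitors. Adverse events were coded with MedDRA version 23.1 and graded by CTCAE version 5.0.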

[6] = Plasma valemetostat pharmacokinetics, noncompartmental analysis; format: in vivo, human; conditions: Mean (SD); for AUC / Cmax: human, plasma, oral, 200 mg; for AUC: AUCtau, Cycle 1 day 15 (steady state)
Summary of the method: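 Patients took oral test compound, 200 mg once daily, fasting. Serial and trough blood samples were taken for plasma drug levels. Total and unbound drug were measured at steady state on cycle 1 day 15. Accumulation ratio was derived from AUC over the dosing interval.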

[7] = IEAC best response, ATL subtype Acute, N=16
[8] = IEAC best response, ATL subtype Lymphoma, N=6
[9] = IEAC best response, ATL subtype Unfavorable chronic, N=3
[10] = IEAC best response, All patients, N=25
[11] = IEAC best response, Disease site Nodal or extranodal lesions, N=20
[12] = IEAC best response, Disease site Peripheral blood, N=9
[13] = IEAC best response, Disease site Skin lesions, N=7
[14] = IEAC best response, Disease status Recurrent, N=6
[15] = IEAC best response, Disease status Refractory, N=11
[16] = IEAC best response, Disease status Relapsed, N=8
[17] = IEAC best response, Prior lenalidomide treatment No, N=17
[18] = IEAC best response, Prior lenalidomide treatment Yes, N=8
[19] = IEAC best response, Prior mogamulizumab treatment No, N=1
[20] = IEAC best response, Prior mogamulizumab treatment Yes, N=24
[21] = Grade ≥3 hematologic TEAE, % of patients
[22] = hematologic TEAE, all grades, % of patients

SMILES: Cc1cc(C)c(CNC(=O)c2cc(Cl)c3c(c2C)O[C@@](C)([C@H]2CC[C@H](N(C)C)CC2)O3)c(=O)[nH]1 [valemetostat, Valemetostat tosylate]
- investigator-assessed CR rate [1]: 28.0%
- attenuation of ATL cell growth in vitro [2]: greater attenuation of ATL cell growth in vitro at lower concentrations than tazemetostat and GSK126
- H3K27 trimethylation [3]: strongly reduced H3K27 trimethylation
- ORR in nodal or extranodal lesions ([4]; IEAC): 50%
- CR [4, 7]: 5 (31.3) n (%)
- CRu [4, 7]: 0 n (%)
- ORR [4, 7]: 10 (62.5) n (%)
- PD [4, 7]: 2 (12.5) n (%)
- PR [4, 7]: 5 (31.3) n (%)
- CR [4, 8]: 0 n (%)
- CRu [4, 8]: 0 n (%)
- ORR [4, 8]: 1 (16.7) n (%)
- PD [4, 8]: 0 n (%)
- PR [4, 8]: 1 (16.7) n (%)
- CR [4, 9]: 0 n (%)
- CRu [4, 9]: 0 n (%)
- ORR [4, 9]: 1 (33.3) n (%)
- PD [4, 9]: 1 (33.3) n (%)
- PR [4, 9]: 1 (33.3) n (%)
- CR [4, 10]: 5 (20.0) n (%)
- CRu [4, 10]: 0 n (%)
- ORR [4, 10]: 12 (48.0) n (%)
- PD [4, 10]: 3 (12.0) n (%)
- PR [4, 10]: 7 (28.0) n (%)
- CR [4, 11]: 6 (30.0) n (%)
- CRu [4, 11]: 2 (10.0) n (%)
- ORR [4, 11]: 10 (50.0) n (%)
- PD [4, 11]: 3 (15.0) n (%)
- PR [4, 11]: 2 (10.0) n (%)
- CR [4, 12]: 2 (22.2) n (%)
- ORR [4, 12]: 8 (88.9) n (%)
- PD [4, 12]: 0 n (%)
- PR [4, 12]: 6 (66.7) n (%)
- CR [4, 13]: 1 (14.3) n (%)
- PD [4, 13]: 0 n (%)
- PR [4, 13]: 2 (28.6) n (%)
- CR [4, 14]: 1 (16.7) n (%)
- CRu [4, 14]: 0 n (%)
- ORR [4, 14]: 4 (66.7) n (%)
- PD [4, 14]: 0 n (%)
- PR [4, 14]: 3 (50.0) n (%)
- CR [4, 15]: 3 (27.3) n (%)
- CRu [4, 15]: 0 n (%)
- ORR [4, 15]: 5 (45.5) n (%)
- PD [4, 15]: 2 (18.2) n (%)
- PR [4, 15]: 2 (18.2) n (%)
- CR [4, 16]: 1 (12.5) n (%)
- CRu [4, 16]: 0 n (%)
- ORR [4, 16]: 3 (37.5) n (%)
- PD [4, 16]: 1 (12.5) n (%)
- PR [4, 16]: 2 (25.0) n (%)
- CR [4, 17]: 5 (29.4) n (%)
- CRu [4, 17]: 0 n (%)
- ORR [4, 17]: 8 (47.1) n (%)
- PD [4, 17]: 2 (11.8) n (%)
- PR [4, 17]: 3 (17.6) n (%)
- CR [4, 18]: 0 n (%)
- CRu [4, 18]: 0 n (%)
- ORR [4, 18]: 4 (50.0) n (%)
- PD [4, 18]: 1 (12.5) n (%)
- PR [4, 18]: 4 (50.0) n (%)
- CR [4, 19]: 1 (100.0) n (%)
- CRu [4, 19]: 0 n (%)
- ORR [4, 19]: 1 (100.0) n (%)
- PD [4, 19]: 0 n (%)
- PR [4, 19]: 0 n (%)
- CR [4, 20]: 4 (16.7) n (%)
- CRu [4, 20]: 0 n (%)
- ORR [4, 20]: 11 (45.8) n (%)
- PD [4, 20]: 3 (12.5) n (%)
- PR [4, 20]: 7 (29.2) n (%)
- median TTR (time to response) ([4]; IEAC-assessed, range 1.0-5.6 months): 1.4 months
- ORR by subtype ([4]; IEAC, acute (10/16)): 62.5%
- CR rate ([4]; IEAC, all patients (5/25)): 20.0%
- PR rate ([4]; IEAC, all patients (7/25)): 28.0%
- TCR (tumor control rate) ([4]; IEAC, best response CR, CRu, PR or SD, 95% CI 68.8-97.5): 88.0%
- ORR by subtype ([4]; IEAC, lymphoma (1/6)): 16.7%
- ORR ([4]; IEAC, patients pretreated with mogamulizumab (11/24), 90% CI 28.2-64.2): 45.8%
- ORR ([4]; IEAC, patients refractory to mogamulizumab-containing therapies (3/6)): 50.0%
- ORR ([4]; IEAC, patients with prior lenalidomide treatment (4/8), 90% CI 15.7-84.3): 50%
- ORR by disease status ([4]; IEAC, recurrent (4/6)): 66.7%
- ORR by disease status ([4]; IEAC, refractory disease (5/11)): 45.5%
- ORR by disease status ([4]; IEAC, relapsed (3/8)): 37.5%
- ORR by subtype ([4]; IEAC, unfavorable chronic (1/3)): 33.3%
- centrally reviewed IEAC-assessed ORR ([4]; all patients (12/25), 90% CI 30.5-65.9): 48.0%
- responders with an ongoing response ([4]; at data cutoff (6/12)): 50%
- patients who achieved SD able to receive valemetostat for ≥6 months ([4]; following treatment initiation): 4 of 10
- median PFS ([4]; immature, 95% CI 3.0 months to not estimable): 7.4 months
- median OS ([4]; immature, 95% CI 6.5-16.4 months): 16.4 months
- responses converted from PR to CR ([4]; in vivo): 2 patients
- TEAEs leading to dose reduction ([5]; 2 patients): 8%
- Serious TEAEs ([5]; 8 patients): 32%
- Secondary malignancies, including hematologic malignancy or myelodysplastic syndrome ([5]; AE of special interest): not observed
- TEAEs that required dose interruption ([5]; Five patients): 20%
- anemia [5, 21]: 32%
- leukopenia [5, 21]: 12%
- lymphopenia [5, 21]: 16%
- neutropenia [5, 21]: 12%
- thrombocytopenia [5, 21]: 32%
- Grade ≥3 TEAEs ([5]; N = 25): 15 (60.0) n (%)
- Grade ≥3 TRAEs ([5]; N = 25): 14 (56.0) n (%)
- Serious TEAE ([5]; N = 25): 8 (32.0) n (%)
- Serious TRAEs ([5]; N = 25): 7 (28.0) n (%)
- TEAEs leading to discontinuation ([5]; N = 25): 2 (8.0) n (%)
- TEAEs leading to interruption ([5]; N = 25): 5 (20.0) n (%)
- TEAEs leading to reduction ([5]; N = 25): 2 (8.0) n (%)
- TRAEs ([5]; N = 25): 24 (96.0) n (%)
- TRAEs leading to discontinuation ([5]; N = 25): 2 (8.0) n (%)
- TRAEs leading to interruption ([5]; N = 25): 4 (16.0) n (%)
- TRAEs leading to reduction ([5]; N = 25): 2 (8.0) n (%)
- TEAEs ([5]; N = 25, All AEs): 25 (100.0) n (%)
- Alopecia ([5]; TEAE, All grades, N = 25): 10 (40.0) n (%)
- Decreased appetite ([5]; TEAE, All grades, N = 25): 5 (20.0) n (%)
- Dysgeusia ([5]; TEAE, All grades, N = 25): 9 (36.0) n (%)
- Pyrexia ([5]; TEAE, All grades, N = 25): 5 (20.0) n (%)
- anemia ([5]; TEAE, All grades, N = 25): 13 (52.0) n (%)
- leukopenia ([5]; TEAE, All grades, N = 25): 5 (20.0) n (%)
- lymphopenia ([5]; TEAE, All grades, N = 25): 6 (24.0) n (%)
- neutropenia ([5]; TEAE, All grades, N = 25): 7 (28.0) n (%)
- thrombocytopenia ([5]; TEAE, All grades, N = 25): 20 (80.0) n (%)
- Alopecia ([5]; TEAE, Grade ≥3, N = 25): 0 n (%)
- Decreased appetite ([5]; TEAE, Grade ≥3, N = 25): 2 (8.0) n (%)
- Dysgeusia ([5]; TEAE, Grade ≥3, N = 25): 0 n (%)
- Pyrexia ([5]; TEAE, Grade ≥3, N = 25): 0 n (%)
- anemia ([5]; TEAE, Grade ≥3, N = 25): 8 (32.0) n (%)
- leukopenia ([5]; TEAE, Grade ≥3, N = 25): 3 (12.0) n (%)
- lymphopenia ([5]; TEAE, Grade ≥3, N = 25): 4 (16.0) n (%)
- neutropenia ([5]; TEAE, Grade ≥3, N = 25): 3 (12.0) n (%)
- thrombocytopenia ([5]; TEAE, Grade ≥3, N = 25): 8 (32.0) n (%)
- discontinued study treatment owing to AEs ([5]; Two patients (cardiac failure, thrombocytopenia)): 8%
- patients with thrombocytopenia who required dose modification ([5]; discontinuation 1 patient, dose interruption 2 patients): Three of 20
- median time to recovery ([5]; grade 4 thrombocytopenia, recovery to platelet count ≥25 × 10^9/L): 3 days
- anemia [5, 22]: 52%
- leukopenia [5, 22]: 20%
- lymphopenia [5, 22]: 24%
- neutropenia [5, 22]: 28%
- thrombocytopenia [5, 22]: 80%
- patients requiring a red blood cell transfusion for anemia ([5]; in vivo): 3 patients
- patients requiring platelet transfusions for thrombocytopenia ([5]; in vivo): Five
- treatment-related deaths ([5]; in vivo): No treatment-related deaths occurred
- patients who experienced grade 4 thrombocytopenia ([5]; platelet count <25 × 10^9/L): 3 patients
- Rac (accumulation ratio for AUCtau) ([6]; Total, Cycle 1 day 15): 1.19
- Rac (accumulation ratio for AUCtau) ([6]; Unbound, Cycle 1 day 15): 1.27
- AUC ([6]; Total): 20800 ng·h/mL
- AUC ([6]; Unbound): 584 ng·h/mL
- Cmax ([6]; Total valemetostat, Cycle 1 day 1, 200 mg once daily): 2230 ng/mL
- Cmax ([6]; Total valemetostat, Cycle 1 day 15): 2300 ng/mL
- Cmax ([6]; Unbound valemetostat, Cycle 1 day 1): 81.7 ng/mL
- Cmax ([6]; Unbound valemetostat, Cycle 1 day 15): 84.9 ng/mL
